Here are results for eight compounds from ChEMBL document CHEMBL2311356, “The effect of 17-N substituents on the activity of the opioid κ receptor in nalfurafine derivatives” (Bioorg Med Chem Lett, 2013).

Experiment [1] deals with T1, Kappa-type opioid receptor (Homo sapiens, UniProt P41145). The experiment in a line: Agonist activity at human recombinant kappa opioid receptor expressed in CHO cells after 2 hrs by [35S]-GTPgammaS binding assay. The class given is functional, cell-based. In short, it runs like this: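 CHO cell membranes carrying the recombinant human κ receptor were incubated with [³⁵S]GTPγS, GDP and the test agent. Values are means of four samples.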
T1 sequence (P41145 whole entry): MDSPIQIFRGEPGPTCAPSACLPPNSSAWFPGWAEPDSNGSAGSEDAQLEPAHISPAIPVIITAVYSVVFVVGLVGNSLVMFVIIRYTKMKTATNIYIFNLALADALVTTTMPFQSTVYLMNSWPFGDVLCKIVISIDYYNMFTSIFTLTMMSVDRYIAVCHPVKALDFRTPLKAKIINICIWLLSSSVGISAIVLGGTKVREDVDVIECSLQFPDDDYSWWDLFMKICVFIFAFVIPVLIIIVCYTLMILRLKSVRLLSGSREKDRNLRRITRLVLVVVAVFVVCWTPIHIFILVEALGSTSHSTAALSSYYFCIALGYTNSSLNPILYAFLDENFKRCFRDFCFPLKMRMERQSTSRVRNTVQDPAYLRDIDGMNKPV
(Binding of GTPγS marks nucleotide exchange on a G protein.)

Experiment [2] is described as follows: Selectivity ratio of Ki for delta opioid receptor in mouse whole brain membranes without cerebellum to Ki for kappa opioid receptor in guinea pig cerebellum. The class given is cell membranes.
A short description of experiment [3]: Selectivity ratio of Ki for mu opioid receptor in mouse whole brain membranes without cerebellum to Ki for kappa opioid receptor in guinea pig cerebellum. Format: cell membranes.
For experiment [4], the target named is T1, Kappa-type opioid receptor. The experiment in a line: Agonist activity at human recombinant kappa opioid receptor expressed in CHO cells after 2 hrs by [35S]-GTPgammaS binding assay relative to control. The class given is functional, cell-based. In short, it runs like this: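 CHO cell membranes carrying the recombinant human κ receptor were incubated with [³⁵S]GTPγS, GDP and the test agent. U-69,593 served as the reference κ agonist. Values are means of four samples.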

The target in the next experiment is Mu-type opioid receptor (Mus musculus, UniProt P42866). The experiment in a line: Displacement of [3H]DAMGO from mu opioid receptor in mouse whole brain membranes without cerebellum after 1 hr by liquid scintillation counting analysis. Format: cell membranes, Membrane. In short, it runs like this:
(§1)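 Radioligand displacement from membranes used [³H]DAMGO for μ and [³H]DPDPE for δ, both on mouse whole brain without cerebellum. For κ it used [³H]U-69,593 on guinea pig cerebellum. Values are means of three samples.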
A general note: Displacement assays read how much labelled ligand stays bound in the presence of the test substance.

The target in experiment [5] is Kappa-type opioid receptor (Cavia porcellus, UniProt P41144). Nature of the experiment: Displacement of [3H]U69593 from kappa opioid receptor in guinea pig cerebellum after 1 hr by liquid scintillation counting analysis. In short, it runs like this:
as §1

Experiment [6] addresses Delta-type opioid receptor (Mus musculus, UniProt P32300). Nature of the experiment: Displacement of [3H]DPDPE from delta opioid receptor in mouse whole brain membranes without cerebellum after 1 hr by liquid scintillation counting analysis. The class given is cell membranes, Membrane. A digest of the protocol: as §1

A word on the EC50: it is the concentration that produces a half-maximal response. By Emax is commonly meant the size of the effect at its maximum, as opposed to the concentration needed. The Ki is the dissociation constant of the complex between target and ligand, obtained from inhibition or displacement. A low value points to a stronger hold on the target.

SMILES strings stand for the structures. Bounds are passed on as bounds.

Sequence of Delta-type opioid receptor (P32300 whole entry): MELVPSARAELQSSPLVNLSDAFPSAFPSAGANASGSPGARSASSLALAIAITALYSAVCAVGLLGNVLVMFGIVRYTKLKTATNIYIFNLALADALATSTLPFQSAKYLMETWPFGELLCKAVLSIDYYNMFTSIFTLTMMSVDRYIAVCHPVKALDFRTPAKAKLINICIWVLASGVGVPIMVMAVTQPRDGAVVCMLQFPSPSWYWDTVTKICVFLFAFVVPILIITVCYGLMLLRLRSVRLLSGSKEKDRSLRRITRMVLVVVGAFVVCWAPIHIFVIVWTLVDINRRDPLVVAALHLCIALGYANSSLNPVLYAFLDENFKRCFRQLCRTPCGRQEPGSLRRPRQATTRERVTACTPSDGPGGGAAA
Sequence of Kappa-type opioid receptor (Cavia porcellus, UniProt P41144) (P41144 whole entry): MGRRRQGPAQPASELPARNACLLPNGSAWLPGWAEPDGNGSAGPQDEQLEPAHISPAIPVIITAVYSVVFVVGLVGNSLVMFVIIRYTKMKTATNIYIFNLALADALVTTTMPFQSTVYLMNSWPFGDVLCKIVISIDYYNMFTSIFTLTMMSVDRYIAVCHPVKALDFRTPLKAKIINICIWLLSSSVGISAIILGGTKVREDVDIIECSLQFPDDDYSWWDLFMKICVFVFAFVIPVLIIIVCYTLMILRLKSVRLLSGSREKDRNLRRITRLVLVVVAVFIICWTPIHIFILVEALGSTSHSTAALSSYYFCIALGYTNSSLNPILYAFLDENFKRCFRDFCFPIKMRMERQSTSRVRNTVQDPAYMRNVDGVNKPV
Sequence of Mu-type opioid receptor (P42866 whole entry): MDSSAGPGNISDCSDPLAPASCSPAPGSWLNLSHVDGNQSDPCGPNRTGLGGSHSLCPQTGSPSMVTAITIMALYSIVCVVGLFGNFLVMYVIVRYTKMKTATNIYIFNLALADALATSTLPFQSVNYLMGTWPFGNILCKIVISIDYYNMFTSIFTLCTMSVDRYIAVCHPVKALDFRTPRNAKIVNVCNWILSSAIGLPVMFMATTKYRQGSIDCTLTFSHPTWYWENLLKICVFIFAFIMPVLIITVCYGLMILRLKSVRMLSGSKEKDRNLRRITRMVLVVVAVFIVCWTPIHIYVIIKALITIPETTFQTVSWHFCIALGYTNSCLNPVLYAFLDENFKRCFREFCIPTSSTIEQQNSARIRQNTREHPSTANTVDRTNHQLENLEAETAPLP

With `CN(CCC[C@]1(O)[C@H]2CCN(C)[C@@H]1Cc1ccc(O)c(O)c12)C(=O)/C=C/c1ccoc1`, the half-maximal effective concentration (EC50) in experiment [1] turned out to be 11.3 nM. Also, the results for the Ratio Ki in experiment [2] and in experiment [3] were 48.6 and 3.77, respectively. Also, the Emax in experiment [4] came out at 90.4%. The inhibition constant (Ki) at Mu-type opioid receptor was determined as 2.77 nM; in experiment [5], 0.735 nM; in experiment [6], 35.7 nM.
On to `CN(CCC[C@]1(O)[C@H]2CCN(CC(F)F)[C@@H]1Cc1ccc(O)c(O)c12)C(=O)/C=C/c1ccoc1`, for which the EC50 in experiment [1] came out at 22.4 nM. The maximum response (Emax) in experiment [4] came out at 101%. For the same compound, the inhibitory constant (Ki) was greater than 1000 nM at Mu-type opioid receptor, 2.19 nM in experiment [5] and greater than 1000 nM in experiment [6].
Turning to `CCN1CC[C@H]2c3c(ccc(O)c3O)C[C@@H]1[C@]2(O)CCCN(C)C(=O)/C=C/c1ccoc1`, in experiment [1], the EC50 was determined as 3.79 nM. Moreover, the Ratio Ki was determined as 818 in experiment [2] and 17.6 in experiment [3]. The Emax in experiment [4] was determined as 97.4%. In addition, the inhibition constant (Ki) was determined as 11 nM on Mu-type opioid receptor, 0.625 nM in experiment [5] and 512 nM in experiment [6].
For `CN(CCC[C@]1(O)[C@H]2CCN(CC(F)(F)F)[C@@H]1Cc1ccc(O)c(O)c12)C(=O)/C=C/c1ccoc1`, the concentration giving a half-maximal response (EC50) in experiment [1] worked out at 32.2 nM. The Emax in experiment [4] came out at 89%. Moreover, the inhibition constant Ki was greater than 1000 nM on Mu-type opioid receptor, 4.58 nM in experiment [5] and greater than 1000 nM in experiment [6].
Regarding `CCCN1CC[C@H]2c3c(ccc(O)c3O)C[C@@H]1[C@]2(O)CCCN(C)C(=O)/C=C/c1ccoc1`, the EC50 in experiment [1] was 2.72 nM. In addition, the Ratio Ki in experiment [2] worked out at 537; in experiment [3] it was 58.4. The Emax in experiment [4] is 86.5%. Also, the Ki amounted to 19.2 nM on Mu-type opioid receptor, 0.328 nM in experiment [5] and 176 nM in experiment [6].
Turning to `CN(CCC[C@]1(O)[C@H]2CCN(CCF)[C@@H]1Cc1ccc(O)c(O)c12)C(=O)/C=C/c1ccoc1`, the concentration giving a half-maximal response (EC50) in experiment [1] was 2.23 nM. For the same compound, the Ratio Ki in experiment [3] was determined as 16.6. In addition, the maximal response (Emax) in experiment [4] turned out to be 95.2%. Besides, the figures for the inhibition constant (Ki) (on Mu-type opioid receptor; in experiment [5]; in experiment [6]) were 8.39 nM, 0.507 nM and greater than 1000 nM, respectively.
Turning to `CN(C(=O)/C=C/c1ccoc1)[C@@H]1CC[C@@]2(O)[C@H]3Cc4ccc(O)c5c4[C@@]2(CCN3CC2CC2)[C@H]1O5`, the maximum response (Emax) in experiment [4] was found to be 98.1%.
Regarding `CC(C)CN1CC[C@H]2c3c(ccc(O)c3O)C[C@@H]1[C@]2(O)CCCN(C)C(=O)/C=C/c1ccoc1`, the EC50 in experiment [1] is 8.07 nM. Besides, the values for the Ratio Ki in experiment [2] and in experiment [3] were 872 and 78.4, respectively. Further, in experiment [4], the maximum response (Emax) was determined as 99.5%. In addition, the figures for the inhibitory constant (Ki) (on Mu-type opioid receptor; in experiment [5]; in experiment [6]) were 46.2 nM, 0.59 nM and 514 nM, respectively.
